Results: ChEMBL document CHEMBL4715752, “Synthesis and anti-leishmanial evaluation of 1-phenyl-2,3,4,9-tetrahydro-1H-β-carboline derivatives against Leishmania infantum” (Eur J Med Chem, 2016)
Converted amounts (≈) assume the structure as drawn. Values belong to the compound of their own block, whether it stands above or below them.

How the values were obtained:
[1] = Selectivity index, ratio of CC50 for mouse splenocytes to IC50 for Leishmania infantum BCN150 amastigotes expressing IFP1.4 infected in BALB/c mouse splenocytes; format: toxicity, cell-based; conditions: read-out: Ratio CC50/IC50
[2] = Cytotoxicity against mouse splenocytes by alamar blue assay; format: cell-based, Splenocyte
Leishmania infantum [3] = assay: Antileishmanial activity against Leishmania infantum BCN150 amastigotes expressing IFP1.4 infected in BALB/c mouse splenocytes incubated for 72 hrs by infrared fluorescence imaging analysis; format: functional, organism-based; conditions: BCN150, Splenocyte
How it was run: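 Spleens from female BALB/c mice infected intraperitoneally. Splenocytes washed 3x in PBS and seeded in 384-well plates in RPMI, 20% FCS, 1 mM pyruvate, vitamins, 10 mM HEPES, penicillin/streptomycin. Wells set by fixed IR fluorescence per well, not by cell count. Compounds at various concentrations for 72 h. Fluorescence read at 700 nm on an infrared imager.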

Leishmania infantum [4] = assay: Antileishmanial activity against Leishmania infantum BCN150 promastigotes expressing IFP1.4 assessed as inhibition of parasite growth by measuring the infrared fluorescence incubated for 48 hrs; format: functional, organism-based; conditions: BCN150, 48 h
How it was run: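 Transgenic infrared-fluorescent L. infantum BCN150 promastigotes in 96-well plates. 200 µL culture per well at 1 × 10^6 with graded compound concentrations (1, 10, 100). Incubated 48 h at 26 °C, then promastigote growth assessed.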

[5] = Selectivity index, ratio of CC50 for mouse splenocytes to IC50 for Leishmania infantum BCN150 promastigotes expressing IFP1.4; format: toxicity; conditions: read-out: Ratio CC50/IC50
Leishmania infantum [6] = assay: Antileishmanial activity against late log phase promastigote stage of Leishmania infantum MHOM/FR/78/LEM75 assessed as inhibition of parasite growth incubated for 48 hrs by hemocytometer counting method; format: functional, organism-based; conditions: MHOM/FR/78/LEM75, 48 h

- IC50 (Leishmania infantum [3]): 1.48 µM
SMILES: Cc1cccc(NC(=O)CN2CCc3c([nH]c4ccccc34)C2c2ccccc2)c1 (configuration not stated)
- selectivity ratio [1]: > 135
- CC50 [2]: > 200 µM
- selectivity ratio [5]: > 26.2
- IC50 (Leishmania infantum [4]): 7.63 µM

- IC50 (Leishmania infantum [3]): 0.67 µM
SMILES: Cc1ccccc1NC(=O)CN1CCc2c([nH]c3ccccc23)C1c1ccccc1 (configuration not stated)
- selectivity ratio [1]: > 298
- CC50 [2]: > 200 µM
- selectivity ratio [5]: > 19.2
- IC50 (Leishmania infantum [4]): 10.4 µM

- IC50 (Leishmania infantum [3]): 4.16 µM
SMILES: O=C(CN1CCc2c([nH]c3ccccc23)C1c1ccccc1)Nc1ccc(F)cc1 (configuration not stated)
- selectivity ratio [1]: > 48.1
- CC50 [2]: > 200 µM
- selectivity ratio [5]: > 13.2
- IC50 (Leishmania infantum [4]): 15.1 µM

- IC50 (Leishmania infantum [3]): 1.68 µM
SMILES: O=C(CN1CCc2c([nH]c3ccccc23)C1c1ccccc1)Nc1ccccc1 (configuration not stated)
- selectivity ratio [1]: > 119
- CC50 [2]: > 200 µM
- selectivity ratio [5]: > 16.2
- IC50 (Leishmania infantum [4]): 12.4 µM

- IC50 (Leishmania infantum [3]): 3.75 µM
SMILES: O=C(CN1CCc2c([nH]c3ccccc23)C1c1ccccc1)Nc1ccc(Cl)cc1 (configuration not stated)
- selectivity ratio [1]: 38.9
- CC50 [2]: 146 µM
- selectivity ratio [5]: 9.64
- IC50 (Leishmania infantum [4]): 15.1 µM

- IC50 (Leishmania infantum [3]): 1.51 µM
SMILES: O=C(CN1CCc2c([nH]c3ccccc23)C1c1ccccc1)Nc1cccc(Cl)c1 (configuration not stated)
- selectivity ratio [1]: > 132
- CC50 [2]: > 200 µM
- selectivity ratio [5]: > 29.9
- IC50 (Leishmania infantum [4]): 6.68 µM

- IC50 (Leishmania infantum [3]): 1.05 µM
SMILES: O=C(CN1CCc2c([nH]c3ccccc23)C1c1ccccc1)Nc1ccccc1Cl (configuration not stated)
- selectivity ratio [1]: > 190
- CC50 [2]: > 200 µM
- selectivity ratio [5]: > 9.67
- IC50 (Leishmania infantum [4]): 20.7 µM

- IC50 (Leishmania infantum [3]): 6.31 µM
SMILES: Cc1ccc(NC(=O)CN2CCc3c([nH]c4ccccc34)C2c2ccccc2)cc1 (configuration not stated)
- selectivity ratio [1]: > 31.7
- CC50 [2]: > 200 µM
- selectivity ratio [5]: > 10.4
- IC50 (Leishmania infantum [4]): 19.2 µM

Continued, compound first:

SMILES: O=C(CN1CCc2c([nH]c3ccccc23)C1c1ccccc1)Nc1cccc([N+](=O)[O-])c1 (configuration not stated)
- selectivity ratio [1]: > 230
- CC50 [2]: > 200 µM
- IC50 (Leishmania infantum [3]): 0.87 µM
- IC50 (Leishmania infantum [4]): > 100 µM

SMILES: COc1cccc(NC(=O)CN2CCc3c([nH]c4ccccc34)C2c2ccccc2)c1 (configuration not stated)
- selectivity ratio [1]: > 163
- CC50 [2]: > 200 µM
- IC50 (Leishmania infantum [3]): 1.23 µM
- selectivity ratio [5]: > 13.7
- IC50 (Leishmania infantum [4]): 14.6 µM

SMILES: O=C(CN1CCc2c([nH]c3ccccc23)C1c1ccccc1)Nc1ccc([N+](=O)[O-])cc1 (configuration not stated)
- selectivity ratio [1]: > 37.8
- CC50 [2]: > 200 µM
- IC50 (Leishmania infantum [3]): 5.29 µM
- selectivity ratio [5]: > 24.7
- IC50 (Leishmania infantum [4]): 8.1 µM

SMILES: Cc1ccc(NC(=O)CN2CCc3c([nH]c4ccccc34)C2c2ccccc2)c(C)c1 (configuration not stated)
- selectivity ratio [1]: > 75.8
- CC50 [2]: > 200 µM
- IC50 (Leishmania infantum [3]): 2.64 µM
- selectivity ratio [5]: > 11.8
- IC50 (Leishmania infantum [4]): 16.9 µM

SMILES: COc1ccc(NC(=O)CN2CCc3c([nH]c4ccccc34)C2c2ccccc2)cc1 (configuration not stated)
- selectivity ratio [1]: > 30.9
- CC50 [2]: > 200 µM
- IC50 (Leishmania infantum [3]): 6.46 µM
- IC50 (Leishmania infantum [4]): > 100 µM

SMILES: O=C(CN1CCc2c([nH]c3ccccc23)C1c1ccccc1)Nc1cccc2ccccc12 (configuration not stated)
- selectivity ratio [1]: > 88.9
- CC50 [2]: > 200 µM
- IC50 (Leishmania infantum [3]): 2.25 µM
- IC50 (Leishmania infantum [4]): > 100 µM

SMILES: COc1ccccc1NC(=O)CN1CCc2c([nH]c3ccccc23)C1c1ccccc1 (configuration not stated)
- selectivity ratio [1]: > 37.4
- CC50 [2]: > 200 µM
- IC50 (Leishmania infantum [3]): 5.35 µM
- selectivity ratio [5]: > 100
- IC50 (Leishmania infantum [4]): 1.99 µM

SMILES: O=C(CN1CCc2c([nH]c3ccccc23)C1c1ccccc1)Nc1cccc(C(F)(F)F)c1 (configuration not stated)
- selectivity ratio [1]: > 99
- CC50 [2]: > 200 µM
- IC50 (Leishmania infantum [3]): 2.02 µM
- selectivity ratio [5]: > 4.43
- IC50 (Leishmania infantum [4]): 45.2 µM

SMILES: C/C=C1\CCN2CCc3c([nH]c4ccccc34)[C@H]2[C@@H]1[C@@H](C(=O)OC)[C@H]1NCCc2c1[nH]c1ccccc21
- IC50 (Leishmania infantum [6]): 1.56 µg/mL (≈ 3.15 µM)

SMILES: C[C@@H]1[C@H](O)[C@@H](C)/C=C/C=C/C=C/C=C/C=C/C=C/C=C/[C@H](O[C@@H]2O[C@H](C)[C@@H](O)[C@H](N)[C@@H]2O)C[C@@H]2O[C@](O)(C[C@@H](O)C[C@@H](O)[C@H](O)CC[C@@H](O)C[C@@H](O)CC(=O)O[C@H]1C)C[C@H](O)[C@H]2C(=O)O [AMPHOTERICIN B]
- selectivity ratio [1]: > 62.5
- CC50 [2]: > 20 µM
- IC50 (Leishmania infantum [3]): 0.32 µM
- selectivity ratio [5]: > 260
